Key:
Format in all cases: cell-based
[1] = target: T1, Adenosine receptor A2a (Homo sapiens, UniProt P29274); test: Displacement of [3H][…] from human adenosine A2A receptor expressed in human HeLa cells by liquid scintillation counting
Summary of the method: (§1)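 Nonspecific binding was defined with 50 μM NECA. Filters were washed four times with ice-cold buffer, then counted by scintillation. Ki (Cheng–Prusoff) is mean ± SEM, n=3; % displacement at 0.1 μM is n=2.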

[2] = target: T2, Adenosine receptor A1 (Homo sapiens, UniProt P30542); test: Displacement of [3H]DPCPX from human adenosine A1 receptor expressed in CHO cells by liquid scintillation counting
T2 sequence (P30542 whole entry): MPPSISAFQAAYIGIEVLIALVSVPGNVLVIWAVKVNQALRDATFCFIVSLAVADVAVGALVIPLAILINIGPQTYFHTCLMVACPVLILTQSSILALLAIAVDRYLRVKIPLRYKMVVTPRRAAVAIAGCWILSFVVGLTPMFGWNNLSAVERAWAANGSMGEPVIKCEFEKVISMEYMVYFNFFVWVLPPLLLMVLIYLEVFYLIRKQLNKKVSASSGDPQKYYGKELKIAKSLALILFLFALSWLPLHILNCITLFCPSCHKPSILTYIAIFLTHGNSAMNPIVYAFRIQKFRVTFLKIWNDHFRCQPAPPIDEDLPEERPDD
Summary of the method: (§2)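 Transfected CHO cell membranes (15 μg) were incubated with [3H]DPCPX at 25 °C for 60 min, with six test concentrations from 0.1 nM to 1 μM. Nonspecific binding was defined with 10 μM R-PIA. Filters were washed four times with ice-cold buffer before scintillation counting. Ki (Cheng–Prusoff) is mean ± SEM, n=3; % displacement at 0.1 μM is n=2.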

[3] = target: T3, Adenosine receptor A2b (Homo sapiens) (UniProt P29275); test: Displacement of [3H]DPCPX from human adenosine A2B receptor expressed in HEK293 cells at 0.1 uM by liquid scintillation counting
T3 sequence (whole entry): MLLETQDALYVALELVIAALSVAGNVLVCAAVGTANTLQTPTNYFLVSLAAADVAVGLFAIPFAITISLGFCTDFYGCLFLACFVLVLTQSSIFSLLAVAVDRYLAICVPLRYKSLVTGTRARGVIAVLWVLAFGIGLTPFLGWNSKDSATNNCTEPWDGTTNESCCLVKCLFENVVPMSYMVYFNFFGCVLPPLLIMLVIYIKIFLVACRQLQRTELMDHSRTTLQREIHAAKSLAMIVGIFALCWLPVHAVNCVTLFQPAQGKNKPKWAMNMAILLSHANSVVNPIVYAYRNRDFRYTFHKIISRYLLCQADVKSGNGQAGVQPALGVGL
Summary of the method: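 HEK-293 membranes (18 μg) were incubated with [3H]DPCPX (35 nM) at 25 °C for 30 min, with six concentrations from 0.1 nM to 1 μM. Nonspecific binding was defined with 400 μM NECA. Filters were washed six times with ice-cold buffer and counted by scintillation. Ki (Cheng–Prusoff) is mean ± SEM, n=3; % displacement at 0.1 μM is n=2.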

[4] = target: T4, Adenosine receptor A3 (Homo sapiens, UniProt P0DMS8); test: Displacement of [3H]NECA from human adenosine A3 receptor expressed in human HeLa cells by liquid scintillation counting; details: read-out: Ki
T4 sequence (P0DMS8 whole entry): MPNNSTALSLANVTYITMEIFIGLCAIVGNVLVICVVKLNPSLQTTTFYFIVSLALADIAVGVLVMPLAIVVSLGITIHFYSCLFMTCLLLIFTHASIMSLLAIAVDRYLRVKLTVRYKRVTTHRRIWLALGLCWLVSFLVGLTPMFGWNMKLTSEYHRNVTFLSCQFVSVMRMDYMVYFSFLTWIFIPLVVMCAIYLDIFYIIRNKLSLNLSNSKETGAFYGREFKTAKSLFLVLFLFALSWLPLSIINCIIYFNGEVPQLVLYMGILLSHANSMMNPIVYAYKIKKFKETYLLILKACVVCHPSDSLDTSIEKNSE
Summary of the method: (§3)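 HeLa membranes (90 μg) carrying hA3AR were incubated with [3H]NECA (30 nM) at 25 °C for 180 min, with six concentrations from 0.1 nM to 1 μM. Nonspecific binding was defined with 100 μM R-PIA. Filters were washed six times and counted by scintillation.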

[5] = target: T1, Adenosine receptor A2a; test: Displacement of [3H][…] from human adenosine A2A receptor expressed in human HeLa cells at 0.1 uM by liquid scintillation counting; summary of the method: as §1
[6] = target: T5, Adenosine receptor A1 (Homo sapiens) (UniProt P30542); test: Displacement of [3H]DPCPX from human adenosine A1 receptor expressed in CHO cells at 0.1 uM by liquid scintillation counting; summary of the method: as §2
T5 sequence (whole entry): T2 sequence (P30542 whole entry)

[7] = target: T6, Adenosine receptor A3 (Homo sapiens) (UniProt P0DMS8); test: Displacement of [3H]NECA from human adenosine A3 receptor expressed in human HeLa cells at 0.1 uM by liquid scintillation counting
T6 sequence (whole entry): T4 sequence (P0DMS8 whole entry)
Summary of the method: as §3, with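 “scintillation. Ki (Cheng–Prusoff) is mean ± SEM, n=3; % displacement at 0.1 μM is n=2.” for “scintillation.”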

T1 sequence (P29274 whole entry): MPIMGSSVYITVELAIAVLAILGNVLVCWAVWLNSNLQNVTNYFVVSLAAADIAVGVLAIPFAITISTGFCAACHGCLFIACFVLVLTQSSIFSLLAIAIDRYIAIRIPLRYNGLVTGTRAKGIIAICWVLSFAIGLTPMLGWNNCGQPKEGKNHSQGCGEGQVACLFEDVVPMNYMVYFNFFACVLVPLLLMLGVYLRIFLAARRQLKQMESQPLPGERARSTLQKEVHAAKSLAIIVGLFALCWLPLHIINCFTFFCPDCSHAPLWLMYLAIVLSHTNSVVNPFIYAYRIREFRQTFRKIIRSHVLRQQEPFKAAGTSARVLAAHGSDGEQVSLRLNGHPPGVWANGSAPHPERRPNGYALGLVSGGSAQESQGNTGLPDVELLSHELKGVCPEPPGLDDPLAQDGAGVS

Structure (SMILES)	Ki [1] [nM]	Ki [2] [nM]	inhibition [3] [%]	Ki [4] [nM]	inhibition [5] [%]	inhibition [6] [%]	inhibition [7] [%]
CCCC(=O)Nc1cc(-c2ccccc2F)nc(-c2ccccc2F)n1	142	18.7	9	135			
CCCC(=O)Nc1cc(-c2ccc3c(c2)OCO3)nc(-c2ccc3c(c2)OCO3)n1		9.7	16	59	22		
CCC(=O)Nc1cc(-c2ccccc2OC)nc(-c2ccccc2OC)n1		113	7	23.2	22		
CCC(=O)Nc1cc(-c2cccs2)nc(-c2cccs2)n1	114	32.9	17	21.8			
CCC(=O)Nc1nc(-c2ccc3c(c2)OCO3)cc(-c2ccc3c(c2)OCO3)n1		535	1	127	16		
CC(=O)Nc1cc(-c2ccccc2F)nc(-c2ccccc2F)n1	73.8		21	18.1		17	
CCC(=O)Nc1nc(-c2ccoc2)cc(-c2ccoc2)n1			11		2	3	16
CC(=O)Nc1cc(-c2ccc(F)cc2)nc(-c2ccc(F)cc2)n1	1330		1	16.7		15	
COc1ccc(-c2cc(-c3ccc(OC)cc3)nc(NC(C)=O)n2)cc1			1		7	1	20
CCCC(=O)Nc1nc(-c2ccc(C(F)(F)F)cc2)cc(-c2ccc(C(F)(F)F)cc2)n1			13		2	1	2
CC(=O)Nc1nc(-c2ccc(C(F)(F)F)cc2)cc(-c2ccc(C(F)(F)F)cc2)n1			2		1	2	10
CC(=O)Nc1nc(-c2ccccc2)cc(-c2ccccc2)n1			6		11	17	13
CC(=O)Nc1nc(-c2ccc(F)cc2)cc(-c2ccc(F)cc2)n1			1		2	2	8
CC(=O)Nc1nc(-c2ccsc2)cc(-c2ccsc2)n1			1		2	2	1
CCC(=O)Nc1nc(-c2ccc(F)cc2)cc(-c2ccc(F)cc2)n1			1		3	14	22
CCCC(=O)Nc1nc(-c2ccc(C)cc2)cc(-c2ccc(C)cc2)n1		3760	10	131	2		
CC(=O)Nc1nc(-c2ccc(Cl)cc2)cc(-c2ccc(Cl)cc2)n1			1		2	2	1
CCCC(=O)Nc1nc(-c2ccc(C(C)=O)cc2)cc(-c2ccc(C(C)=O)cc2)n1			2		14	7	22
CCC(=O)Nc1nc(-c2ccc(Cl)cc2)cc(-c2ccc(Cl)cc2)n1			2		11	1	14
CCCC(=O)Nc1cc(-c2ccsc2)nc(-c2ccsc2)n1		65.1	21		23		11

Structure (SMILES)	Ki [1] [nM]	Ki [2] [nM]	inhibition [3] [%]	Ki [4] [nM]	inhibition [5] [%]	inhibition [6] [%]	inhibition [7] [%]
CCC(=O)Nc1nc(-c2ccccc2OC)cc(-c2ccccc2OC)n1			2		13	21	22
CCC(=O)Nc1nc(-c2cccs2)cc(-c2cccs2)n1			2		25	24	21
COc1ccccc1-c1cc(-c2ccccc2OC)nc(NC(C)=O)n1			1		10	4	2
CCCC(=O)Nc1nc(/C=C/c2ccccc2)cc(/C=C/c2ccccc2)n1			2		3	1	12
CCC(=O)Nc1nc(-c2ccc(OC)cc2)cc(-c2ccc(OC)cc2)n1			8		1	2	13
CC(=O)Nc1cc(-c2ccsc2)nc(-c2ccsc2)n1	39.8		16	20.2		13	
CC(=O)Nc1nc(-c2ccc(C(C)=O)cc2)cc(-c2ccc(C(C)=O)cc2)n1			14		8	7	2
CCCC(=O)Nc1nc(-c2ccc(Cl)cc2)cc(-c2ccc(Cl)cc2)n1			1		3	1	17
CC(=O)Nc1nc(/C=C/c2ccccc2)cc(/C=C/c2ccccc2)n1			1		15	1	4
CC(=O)Nc1nc(-c2ccco2)cc(-c2ccco2)n1			11		19	1	9
CCCC(=O)Nc1nc(-c2ccc(SC)cc2)cc(-c2ccc(SC)cc2)n1			2		7	3	3
CC(=O)Nc1cc(-c2cccs2)nc(-c2cccs2)n1	24.6		23	8		19	
CCCC(=O)Nc1nc(-c2ccc3c(c2)OCO3)cc(-c2ccc3c(c2)OCO3)n1		678	1	751	8		
CSc1ccc(-c2cc(-c3ccc(SC)cc3)nc(NC(C)=O)n2)cc1			2		1	1	14
CCCC(=O)Nc1cc(-c2ccccc2OC)nc(-c2ccccc2OC)n1		41.3	3	110	14		
CCC(=O)Nc1cc(-c2ccc(C)cc2)nc(-c2ccc(C)cc2)n1		36.9	2	18.3	1		
CCCC(=O)Nc1nc(-c2ccc(OC)cc2)cc(-c2ccc(OC)cc2)n1			9		24	2	15
CC(=O)Nc1nc(-c2cccs2)cc(-c2cccs2)n1			3		5	2	21
CCCC(=O)Nc1nc(-c2ccc(OC)cc2OC)cc(-c2ccc(OC)cc2OC)n1			15		16	14	1
COc1ccc(-c2cc(-c3ccc(OC)cc3OC)nc(NC(C)=O)n2)c(OC)c1			1		2	1	9
